# Bioassay records: PubChem BioAssay, several laboratories
# Myeloid diff MLP – compounds promoting myeloid differentiation; ER-HoxA9 myeloid progenitors, lysozyme-GFP differentiation, flow cytometry; calls only at 10 µM; 360,000 compounds, 1% hits; AID 624256;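 active = normalized GFP-positive differentiation at or above the plate's own cutoff, the solvent-only control mean plus 3 SD; inconclusive = no clear call, values can overlap the other calls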;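 note: cells exposed to compound for four days before flow analysis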
# Granule exo inh – blocks lytic granule exocytosis; TALL-104 LAMP-1 surface exposure, flow cytometry; cells stimulated with thapsigargin and PMA; inhibition, % at 10 µM; 360,000 compounds, 0.66% hits;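 active = inhibition above about 55%, limit read from the data; inconclusive = no clear call, values can overlap the other calls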
# MC4R barr agon – activates human MC4R beta-arrestin recruitment | U2OS MC4R beta-arrestin complementation, luminescence; percent of melanotan II response, DMSO zero | activation, % at 8.9 µM | 360,000 compounds, 0.98% hits;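 active = activation above a per-plate cutoff, the mean activation of sample wells on that plate plus 3 SD, cut at about 8% in these data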
# Target sequence (P32245 whole entry, looked up): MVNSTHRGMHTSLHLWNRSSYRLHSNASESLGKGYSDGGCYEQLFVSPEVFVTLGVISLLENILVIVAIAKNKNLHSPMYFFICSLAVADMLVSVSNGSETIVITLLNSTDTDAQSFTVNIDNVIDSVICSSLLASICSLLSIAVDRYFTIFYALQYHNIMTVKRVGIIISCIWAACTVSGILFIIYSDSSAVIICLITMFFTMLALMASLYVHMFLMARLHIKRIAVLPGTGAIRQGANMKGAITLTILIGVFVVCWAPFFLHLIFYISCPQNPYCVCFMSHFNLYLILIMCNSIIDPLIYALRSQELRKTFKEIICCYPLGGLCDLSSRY
# EBI2 block – blocks human EBI2 receptor beta-arrestin signaling; 360,000 compounds, 0.81% hits; EBI2 beta-arrestin recruitment, luminescence, 7a,25-OHC stimulated; inhibition, % at 5 µM; P32249; AID 651636; in the data active = inhibition above about 38%;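 note: enzyme fragment complementation signal reports receptor beta-arrestin coupling in cells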
# MC4R antag cAMP – human MC4R antagonism in cAMP assay; 360,000 compounds, 0.48% hits; MC4R-expressing cells, MTII-stimulated cAMP, LANCE TR-FRET; inhibition, % at 6.5 µM;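 active = inhibition above its plate's cutoff, the mean of tested wells on that plate plus 3 SD, cut at about 29% in these data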
#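 Material: human MC4R-expressing U2OS cells. Probe or stimulus: Melanotan II challenge. Dosing: 6.5 µM single dose. Times: 30-min compound, 1-h challenge, 1-h detection, room temperature. Technique: TR-FRET with Eu-cAMP and labeled anti-cAMP, 671 nm. Replication: singlicate.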
# EBI2 conf – confirmation of human EBI2 receptor antagonists. shares compounds with EBI2 block. EBI2 beta-arrestin luminescence, 7a,25-OHC antagonism. inhibition, % at 5 µM. 2,400 compounds, 29% hits;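 active = inhibition of at least 50%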
# EBI2 ag – activates EBI2, counter-screen for EBI2 antagonists. shares compounds with EBI2 block. EBI2-expressing cells, agonist mode, luminescence, 60 min; 0% vehicle, 100% 7α,25-dihydroxycholesterol control. activation, % at 5 µM. 2,400 tested, under 10 active. AID 652000;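 active = activation of at least 50%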
# bGal cs – counter-screen for EBI2 antagonists: E. coli beta-galactosidase inhibition | shares compounds with EBI2 block | purified beta-galactosidase, luminescent Galacton Star, 15 min | inhibition, % at 5 µM | 2,400 compounds, 1% hits;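 active = replicate-average signal at least 3 plate SD below neutral wells, shown as high inhibition, flagging enzyme-inhibiting false positives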;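 note: higher means stronger loss of beta-gal luminescence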
# Hits are given with their value; - = inactive; ? = inconclusive; . = not tested or not shown. In the library only some 3.7% were active in any assay of this set; here they are far more common.
SMILES,Myeloid diff MLP,Granule exo inh,MC4R barr agon,EBI2 block,MC4R antag cAMP,EBI2 conf,EBI2 ag,bGal cs
Nc1ncnc2c1ncn2[C@@H]1O[C@H](CNS(=O)(=O)C2CC2)[C@@H](O)[C@H]1O,-,-,-,-,-,.,.,.
Cc1ccccc1OCC(=O)OCC(=O)NC1CCCC(C)C1C (stereo not given),-,-,-,-,-,.,.,.
C(=C\c1ccccc1)/CN1CCN(C(c2cccc3ccccc23)c2nnnn2Cc2ccccc2)CC1 (stereo not given),-,-,.,64,.,-,-,-
CC(OC(=O)c1cc(=O)c2cc(Cl)ccc2o1)C(=O)N1CCCC1 (stereo not given),-,-,-,-,-,.,.,.
Cc1ccc(CCNC(=O)C23CN(Cc4ccccc4)CC2C(c2cccc([N+](=O)[O-])c2)=NO3)cc1 (stereo not given),-,-,-,63,-,-,-,-
COc1ccc(CC(=O)NNS(=O)(=O)c2ccccc2)cc1OC,-,-,-,-,-,.,.,.
CCOC(=O)c1c(NC(=S)NC(=O)c2cnn(CC)c2)sc2c1CCC(C)C2 (stereo not given),-,-,-,46,-,-,-,-
CCOC(=O)c1sc2nc(C)nc(NCc3ccc(F)cc3)c2c1C,-,-,-,45.0,-,-,-,-
Cc1ccc(S(=O)(=O)N2CCN(CC(O)c3ccccc3)CC2)cc1 (stereo not given),-,-,-,-,-,.,.,.
Cc1cc(NCCCN2CCOCC2)n2nc(C)c(-c3ccc(F)cc3)c2n1,-,-,-,-,-,.,.,.
Cc1nn(-c2nc3ccccc3s2)c(N)c1-c1ccc(Cl)cc1,-,-,-,54,-,53,-,-
CCOC(=O)c1nc(C)nc(Sc2n[nH]c(-c3cc(Cl)cc(Cl)c3)n2)c1C,-,-,-,-,-,.,.,.
CC1(C(=O)N2CCCCC2)CCN1C(=O)c1ccccc1CCc1ccccc1 (stereo not given),-,-,-,-,-,.,.,.
COC1=CC(=O)OC(c2cccc(Cl)c2)C1 (stereo not given),-,-,.,-,.,.,.,.
Cc1cccc(OCC(=O)N2CCN(c3nnc(-c4ccccc4)c4ccccc34)CC2)c1,-,-,-,55.2,-,-,-,-
CCCOC(=O)c1ccc(NC(=O)CSC2=Nc3ccccc3C3CC=NN23)cc1 (stereo not given),-,-,-,40,-,-,-,-
Cc1cc(C)c2cc(C(=O)N3CCC(Cc4ccccc4)CC3)[nH]c2c1,-,-,-,64.4,-,-,-,-
COc1ccc(-c2c(C)nc(N)nc2-c2ccc(OC)cc2O)cc1,-,-,-,74.4,-,-,-,-
Cc1cccc(Nc2nc(-c3ccncc3)cs2)c1,-,-,-,-,-,.,.,.
O=C(NCc1ccc(Cl)cc1)C1CCN(S(=O)(=O)c2cc([N+](=O)[O-])ccc2Cl)CC1,-,-,-,47,-,-,-,-
O=C(/C=C/c1cccc([N+](=O)[O-])c1)N1CCN(S(=O)(=O)c2cccs2)CC1,-,-,-,47.1,-,-,-,-
O=C(NC(c1ccccc1)c1ccc2ccccc2n1)C1CCN(CCOc2ccc(Cl)cc2)CC1 (stereo not given),-,-,-,60,-,59,-,-
O=C(CN1C(=O)NC2(CCCC2)C1=O)Nc1cccc(Cl)c1Cl,-,-,-,-,-,.,.,.
COc1ccc(-n2nnnc2C(c2cccc3ccccc23)N2CCN(C/C=C/c3ccccc3)CC2)cc1 (stereo not given),-,-,.,63,.,-,-,-
CSc1ccc(CNC(=O)C2CCC(=O)N(CCc3ccc(Cl)cc3)C2)cc1 (stereo not given),-,-,-,50.0,-,-,-,-
SMILES,Myeloid diff MLP,Granule exo inh,MC4R barr agon,EBI2 block,MC4R antag cAMP,EBI2 conf,EBI2 ag,bGal cs
Cc1ccc2nc(SCC(=O)NCC3CCCO3)c(C#N)cc2c1 (stereo not given),-,-,-,-,-,.,.,.
COc1cc(C=C(C(C)=O)C(C)=O)ccc1O,-,-,-,-,-,.,.,.
O=C(CSc1nc(-c2ccco2)cc(C(F)(F)F)n1)Nc1ccc2c(c1)CCC2,?,-,-,-,-,.,.,.
CC1(C(=O)NCCC#N)CCN1C(=O)C1(c2ccccc2)CCCC1 (stereo not given),-,-,-,-,-,.,.,.
Cc1nc2cc(-c3ccc(Cl)cc3)nn2c(C)c1CCC(=O)NCc1ccco1,-,-,-,50,-,-,-,-
O=C(c1ccc(Br)cc1)N1CCN(Cc2ccccc2)CC1,-,-,-,48,-,-,-,-
